Screening results (PubChem BioAssay)
MrgX1 PAM: allosterically activates human MrgX1 receptor signaling; AID 588675; B-score at 10 µM; MrgX1-HEK293, Fluo-4 calcium flux, FDSS; active compounds read high; Q96LB2; 310,000 compounds, 0.63% hits;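 active means plate-corrected calcium response at least 3 library SD above typical, normal starting fluorescence, not activating the receptor alone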;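 further: compound read alongside a low EC10 to EC30 dose of BAM8-22 agonist; peak minus trough fluorescence over baseline measured at the second addition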
Target sequence (Q96LB2 whole entry, looked up): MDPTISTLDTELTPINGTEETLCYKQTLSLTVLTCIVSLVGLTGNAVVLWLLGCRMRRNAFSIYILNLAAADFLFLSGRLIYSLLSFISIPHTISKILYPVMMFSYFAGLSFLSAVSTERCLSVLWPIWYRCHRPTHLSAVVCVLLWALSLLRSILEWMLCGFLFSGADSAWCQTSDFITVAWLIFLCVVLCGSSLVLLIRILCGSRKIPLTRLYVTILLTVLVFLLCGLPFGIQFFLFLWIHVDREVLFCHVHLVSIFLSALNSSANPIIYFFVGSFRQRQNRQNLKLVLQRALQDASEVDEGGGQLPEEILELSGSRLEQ
RGS4 inh: human RGS4 inhibition; P49798; HEK293 M3R/RGS4 inducible, Fluo-4 calcium flux; active compounds read high; triggered by carbachol at its EC20; B-score at 10 µM; 310,000 compounds, 0.45% hits; AID 463165;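 active means B-score, a plate-corrected calcium signal, over three deviations above library mean, with baseline fluorescence within five deviations of library mean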;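 further: RGS4 expression induced by doxycycline in cells with stable M3 receptor; B-score is computed from the integrated fluorescence ratio over baseline after carbachol; higher B-score means a larger calcium signal and so more RGS4 inhibition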
Target sequence (P49798 whole entry, looked up): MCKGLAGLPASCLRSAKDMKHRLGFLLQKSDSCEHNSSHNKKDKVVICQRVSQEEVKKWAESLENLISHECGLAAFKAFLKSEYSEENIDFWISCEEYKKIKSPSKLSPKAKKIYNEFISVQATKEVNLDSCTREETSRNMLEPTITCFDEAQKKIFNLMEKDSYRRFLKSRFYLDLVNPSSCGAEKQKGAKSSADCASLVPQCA
RGS4 act: potentiators or activators of RGS4; HEK293 M3R/inducible RGS4, carbachol calcium flux Fluo4; active compounds read low; B-score at 10 µM; 310,000 compounds, 0.92% hits;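 active means B-score of the integrated calcium signal more than 4 SD below the library mean, with starting fluorescence not abnormally high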;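 further: negative B-score means reduced calcium response which marks RGS4 activation or potentiation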
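test system = M3R-expressing HEK293 line, RGS4 induced by doxycycline | probe or stimulus = carbachol at ECmax as muscarinic agonist stimulus | timing = dye loading 30 min 37 °C, buffer rest 30 min RT | signal = calcium dye Fluo4 fluorescence | evaluation = B score from integrated fluorescence ratio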
Cl transport mod: modulators of human KCC2 chloride dependent transport | AID 1456 | 190,000 compounds, 2.2% hits | B-score of Tl+ flux slope (higher = more flux/activation; lower = inhibition) at 10 µM | KCC2 cells, thallium flux FluoZin-2 fluorescence;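 active means thallium flux slope and its plate-corrected score both differing from the plate sample mean at a set confidence after two filtering rounds, in either direction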;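 further: slope of fluorescence scaled to starting intensity during 10 to 20 s after thallium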
MrgX1 ag: human MrgX1 receptor agonism, primary screen. Q96LB2. MrgX1-HEK293 cells, Fluo-4 calcium fluorescence, agonist mode; active compounds read high. B-score at 10 µM. 310,000 compounds, 0.44% hits. AID 588627;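 active means calcium response B-score plate-corrected fluorescence ratio at least 3 library SD, with starting fluorescence B-score inside 5 SD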
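Test system: Stable human MrgX1 HEK293 cell line | Schedule: Overnight plating before 1 h dye loading | Read-out basis: Baseline-normalised fluorescence change ratio, B-scored | Detection: Kinetic calcium dye fluorescence, Fluo-4 NW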
MrgX1 antag: blocks BAM8-22 activation of human MrgX1 receptor. 310,000 compounds, 1.3% hits. MRGX1-HEK293 calcium flux, Fluo-4, BAM8-22 antagonism; active compounds read low. B-score at 10 µM;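 active means calcium-response B-score plate-corrected more than 3 library SD below zero, starting fluorescence within 5 deviations, no agonist response on first addition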;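 further: peak minus trough fluorescence over baseline after final BAM8-22 challenge near maximal dose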
RGS4 inh valid: validation of RGS4 inhibitors; shares compounds with RGS4 inh; HEK293 M3R/RGS4, carbachol calcium Fluo-4 fluorescence; carbachol added at its EC20; 0 = buffer wells, 100 = carbachol control; calcium response, % at 10 µM; 1,700 compounds, 65% hits; AID 492999;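 active means duplicate-averaged calcium response above the buffer-only control mean plus 5 SD of those controls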;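 further: integrated fluorescence ratio F max minus min over baseline F0; higher response in RGS4-induced cells means RGS4 inhibition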
M3R Ca ctr: checks RGS4 inhibitor effects in non-induced HEK293 M3R cells; shares compounds with RGS4 inh; carbachol calcium Fluo-4; submaximal (EC20) carbachol stimulus; buffer wells 0%, carbachol control wells 100%; activity (percent), % at 10 µM; 1,900 compounds, 20% hits; AID 493000; call rule not given here;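 further: RGS4 induction absent so cells express M3R without RGS4; higher means more calcium signal and flags a non-specific hit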
M3R basal Ca ctr: second counter-screen for RGS4 inhibitors: non-induced cells without carbachol. shares compounds with RGS4 inh. HEK293 M3R/RGS4 non-induced, Fluo-4 calcium, no carbachol; normalised: buffer wells 0%, carbachol wells 100%. calcium response (agonist-mode artifact), % at 10 µM. 1,900 compounds, 22% hits. AID 493001;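 active means duplicate-averaged calcium rise in uninduced cells above buffer wells' mean plus 5 SD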
Each line names hits and unclear results; the compound was inactive in the other large screens (follow-up assays come after a bar, where shown). Rows were chosen to be rich in hits. Some 4.7% of all compounds tested hit in one or more screens of this group.

O=C(O)c1cc(-c2ccc(Cl)cc2)n(-c2ccc(Cl)cc2)n1	none
O=C(CNC(=S)NC(=O)c1ccccc1Br)c1ccccc1	none
CCOc1ccccc1C(=O)NCC(=O)NCC(c1ccco1)N1CCCCC1 (centres undefined)	none (no result: Cl transport mod)
N=C1SC(c2ccccc2)C(=O)N1c1ncc(Cc2ccccc2)s1 (centres undefined)	none
COc1ccc(NS(=O)(=O)c2cccc(C(=O)OCC(=O)NC3CC3)c2)cc1	none (no result: Cl transport mod)
CC(/C=C/C(=O)c1ccc(C)cc1)=C\c1ccccc1	none
N#CC1=C(N)N=C(SCc2cccc3ccccc23)C(C(N)=O)C12CCCCC2 (centres undefined)	RGS4 inh 5.9 | RGS4 inh valid 16% | M3R Ca ctr inactive | M3R basal Ca ctr inactive
COc1ccccc1NS(=O)(=O)c1cc2c3c(c1)CCN3C(=O)CC2	none (no result: Cl transport mod)
COc1ccc(C2CC(c3ccccc3)=NN2c2ccc(S(N)(=O)=O)cc2)cc1OC (centres undefined)	RGS4 inh 8.5 | RGS4 inh valid 53% | M3R Ca ctr 66% | M3R basal Ca ctr inactive
NC(=O)C[C@H](N)c1cn([C@@H](CC(N)=O)C(=O)N2CCNCC2)nn1	none (no result: RGS4 inh, RGS4 act, Cl transport mod)
CCCNC(=O)c1nnsc1S(=O)c1ccc(Cl)cc1 (centres undefined)	RGS4 inh 7.2 (no result: MrgX1 PAM, MrgX1 ag, MrgX1 antag) | RGS4 inh valid 12.0% | M3R Ca ctr inactive | M3R basal Ca ctr 22.5%
CCOC(=O)N1CCc2c(sc3c2c(=O)n(Cc2ccccc2)c(=O)n3Cc2ccc(C)cc2)C1	RGS4 inh 8.7 | RGS4 inh valid 38% | M3R Ca ctr 30% | M3R basal Ca ctr inactive
Cc1ccc(NC(=O)CCNS(=O)(=O)c2ccc3c(c2)CCC(=O)N3)c(Br)c1	none (no result: Cl transport mod)
Nc1c(C(=O)c2ccc(Cl)cc2)sc2c1c(=O)[nH]c(=O)n2-c1ccccc1	RGS4 inh 5.2 | RGS4 inh valid 37.5% | M3R Ca ctr inactive | M3R basal Ca ctr 26.0%
NC1=NC(=Nc2ccc(Cl)cc2)c2ccccc21	RGS4 inh 8 | RGS4 inh valid 8.0% | M3R Ca ctr inactive | M3R basal Ca ctr inactive
S=c1[nH]nc(-c2ccncc2)n1/N=C/c1cn(-c2ccccc2)nc1-c1ccccc1	RGS4 inh 7.8 | RGS4 inh valid 12% | M3R Ca ctr 41% | M3R basal Ca ctr inactive
OCC1OC(Oc2c[nH]c3ccccc23)C(O)C(O)C1O (centres undefined)	none (no result: Cl transport mod)
CC(=O)Nc1cccc(C(=O)/C=C/c2ccc(C)cc2)c1	none | RGS4 inh valid inactive | M3R Ca ctr inactive | M3R basal Ca ctr inactive
N#Cc1ccsc1NC(=O)C1CC(=O)N(Cc2ccccc2)C1 (centres undefined)	none (no result: Cl transport mod)
COc1ccc(NC(=O)N2CCNC(=O)C2CC(=O)Nc2ccc(F)cc2)cc1 (centres undefined)	none (no result: Cl transport mod) | RGS4 inh valid inactive | M3R Ca ctr inactive | M3R basal Ca ctr inactive
CCCCC1=CC2=C(c3ccco3)C(=O)C(C)(OC(=O)c3ccc(OC)cc3)C(=O)C2=CN1Cc1ccc2c(c1)OCO2 (centres undefined)	none
C=CCNC(=O)NC(=O)COC(=O)c1nc2nccc(C)n2n1	RGS4 inh 4.7 | RGS4 inh valid inactive | M3R Ca ctr inactive | M3R basal Ca ctr inactive
O=C(O)CCC(=O)Nc1sc2c(c1C(=O)Nc1ccccc1)CCCCC2	RGS4 inh 5.5 | RGS4 inh valid 7.0% | M3R Ca ctr 64% | M3R basal Ca ctr inactive
Cc1ccc2c(c1)N(C(=O)CCC(=O)NCCN1CCOCC1)CCO2	none (no result: Cl transport mod)
Cc1cccc(NC(=O)CC2C(=O)NCCN2C(=O)Nc2ccc(Cl)cc2)c1 (centres undefined)	RGS4 inh 9.09 (no result: Cl transport mod) | RGS4 inh valid 26.0% | M3R Ca ctr 46.0% | M3R basal Ca ctr inactive
C[C@@]12C(=O)Nc3ccccc3C(=O)N1[C@H]1c3cc(Br)ccc3OC[C@@H]1[C@@H]2c1ccccc1	none (no result: RGS4 inh, RGS4 act, Cl transport mod)
COc1cccc(OCc2cc(C(=O)N3CCN(C(C)=O)CC3)no2)c1	none (no result: Cl transport mod)
CCCOc1ccc(-c2c(C(=O)N/N=C/c3ccc(C)cc3)nnn2-c2nonc2N)cc1	none | M3R Ca ctr 39% | M3R basal Ca ctr inactive
O=C(/C=C/c1cccnc1)c1ccc(F)c(F)c1	RGS4 inh 20.9 (no result: Cl transport mod) | RGS4 inh valid 27.0% | M3R Ca ctr 46.0% | M3R basal Ca ctr inactive
O=C(/C=C/c1ccc([N+](=O)[O-])cc1)c1cccnc1	RGS4 inh 18.3 | RGS4 inh valid 39.0% | M3R Ca ctr 52.5% | M3R basal Ca ctr inactive
Cc1cccc(N2C(=O)N3[C@@H]4c5ccccc5OC[C@@H]4[C@@H](c4ccccc4)[C@@]3(C)C2=O)c1	none (no result: Cl transport mod) | M3R Ca ctr inactive | M3R basal Ca ctr inactive
Cc1c(NC(=O)Nc2cccc(C#N)c2)c(=O)n(-c2ccccc2)n1C	none (no result: Cl transport mod)
C[C@H](NC(=O)c1ccccc1Cl)C(=O)OCc1cn2cc(Cl)ccc2n1	none (no result: Cl transport mod)
O=C(Nc1cccnc1)c1cc(S(=O)(=O)N2CCCCC2)c(Cl)cc1Cl	none (no result: Cl transport mod)
Cc1onc(-c2ccccc2)c1NC(=O)N(CCC#N)Cc1ccccc1	RGS4 inh 6.3 | RGS4 inh valid inactive | M3R Ca ctr inactive | M3R basal Ca ctr inactive
Nc1ccc(Oc2cccc(Oc3ccc(N)cc3)c2)cc1	none
O=C(CC1C(=O)NCCN1C(=O)Nc1ccc(Cl)cc1)Nc1ccc(F)cc1 (centres undefined)	RGS4 inh 5.56 | RGS4 inh valid 23.0% | M3R Ca ctr 37.0% | M3R basal Ca ctr 12.0%
CC(=O)OCC1=C(C(=O)O)N2C(=O)C(NC(=O)c3ccc(F)cc3)C2SC1 (centres undefined)	none
CCc1ccc(NC(=O)Nc2ccon2)cc1	none (no result: Cl transport mod)
